Molecules are shown by their SMILES. Active and inactive are the calls of the source.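 How the source made its calls, unless noted: active means a full or partial loss of lipid-probe fluorescence in the fish gall bladder, intestine or both, judged by eye; inactive means no fluorescence loss, or compound toxic to the fish.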

We go through 13 molecules from PubChem BioAssay.

Experiment [1] can be described thus: inhibitors of TNFa-induced NFkB p65 translocation, primary screen, imaging, HUVEC, MLSMR starter and 10KST1 sets (AID 438;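 active means inhibition above 20% together with a positive visual image hit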;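 further: compound added about 3h40 before a 20 min TNFalpha stimulation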;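 on inhibition: signal is the nuclear over cytoplasmic p65 intensity ratio per well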). Conditions: HUVEC TNFa-induced p65 nuclear translocation; cell count: measured here: nuclei count (cytotoxicity indicator), at 2.08 µM; inhibition: at 2 µM, stronger effect = higher value, 0% TNFa-plus-vehicle, 100% no-TNFa wells.
Experiment [2] in a line: endothelial E-selectin expression blockers – imaging, HUVEC, immunofluorescence, MLSMR starter and 10KST1 sets, primary screen (AID 487;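 active means visually confirmed hit in the image check and inhibition above 20%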;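 on inhibition: signal is fraction of cell area covered by stained E-selectin grains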;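 on nuclei count: 100% = median nuclei count of all wells on the same plate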). The following applies: HUVEC TNFalpha-induced E-selectin immunofluorescence imaging, at 2 µM; inhibition: stronger effect = higher value; nuclei count: measured here: cell number, toxicity.
Experiment [3] can be described thus: Primary imaging screen for DUSP6 inhibitors that restore phospho-Erk in transfected HeLa cells, chemical complementation (AID 609;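 active means compounds giving at least 50% inhibition in the cell-based MKP-3 phosphatase rescue imaging test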;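 on inhibition: phospho-Erk level distribution per well compared with pooled transfected vehicle control wells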). Conditions: HeLa MKP-3 transfected, phospho-Erk imaging KS statistic, at 10 µM, cells stimulated with TPA for 15 min.
The target of experiment [4] is Dual specificity protein phosphatase 6 (Homo sapiens) (UniProt Q16828). The experiment is described as above. Conditions: HeLa MKP-3 transfected, phospho-Erk imaging KS statistic; at 10 µM; stronger effect = higher value; cells stimulated with TPA for 15 min.
Experiment [5] addresses Voltage-gated potassium channel subunit beta-2 (Rattus norvegicus) (UniProt P62483). Put plainly: inhibitors of rat Kvbeta2 reductase activity – biochemical, NADPH fluorescence, primary screen (AID 622;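 active means fluorescence slope higher than the sample average by over 3 SD, cut at about -0.22 in these data, passing the limit was not always enough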;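 further: slope of raw intensity against log time taken from 70 to 1610 s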). The following applies: recombinant KvBeta, 4-cyanobenzaldehyde reduction, at 10 µM, stronger effect = higher value.
For experiment [6] the target is unchanged. Put plainly: enhancers of rat Kvbeta2 NADPH turnover – biochemical, NADPH fluorescence, primary screen (AID 623;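 active means NADPH fluorescence slope more negative than the mean of all samples by about 3 SD, 99.7% confidence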;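 further: fluorescence intensity change per second fitted from 20 to 320 s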). Conditions: Recombinant KvBeta, NADPH fluorescence decrease slope, 10 min; at 10 µM; stronger effect = lower value.
In experiment [7] the target is Alpha-2C adrenergic receptor (Homo sapiens) (UniProt P18825). Put plainly: compounds altering alpha2C-coupled GIRK flux – cell-based, HEK293 alpha2C/GIRK1/2, thallium flux, primary screen (AID 624;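 active means fluorescence slope after compound addition differing from the mean of all screened samples at 99.7% confidence, in either direction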;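 further: slope of fluorescence ratio to pre-addition baseline per second over 15 to 24 s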). The following applies: thallium flux BTC fluorescence, at 10 µM, actives lie on both sides.
A short description of experiment [8]: inhibitors of larval lipid processing in zebrafish, primary screen, whole organism, PED6 fluorescence, gall bladder and intestine (AID 686).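 Further: larvae 5 to 7 days old with five fish per well; signal comes from phospholipase A2 cleavage of quenched PED6 carried via bile; overnight exposure to compound and PED6 before scoring.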 The following applies: Zebrafish larvae PED6 lipid processing, fluorescence scoring; screened at 20 µM (by protocol). A digest of the protocol:
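Also added: quenched phospholipase substrate PED6, 100 nM final, ingested by larvae; System: zebrafish larvae, 5-7 d; Quantity: 5 larvae per well; Compound: 20 µM single dose; Schedule: overnight compound and PED6 incubation; Read-out: visual per-well fluorescence inhibition score; Measured by: By-eye fluorescence microscopy; Medium: E3.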

Experiment [9] is described as follows: loss of swimming-algae plug formation – whole organism, Chlamydomonas reinhardtii, WT vs cilia-less mutant, absorbance, 96-well, primary screen (AID 463189;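 active means inhibition at or above 50% relative to wild type and mutant plate controls; inactive means inhibition below 50%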;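 further: 0% = wild type cc124 cells in DMSO and 100% = ciliumless bld1 mutant cells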). The following applies: Chlamydomonas reinhardtii gravitaxis, OD600 absorbance, 2 days; at 10 µM; stronger effect = higher value.
[10] abbreviates: measured here: cell density z-score.
Where [11] appears, read: measured here: nuclear c-Myc green intensity z-score.
Where [12] appears, read: measured here: nuclear pErk red intensity z-score, stronger effect = higher value.

Voltage-gated potassium channel subunit beta-2 (Rattus norvegicus), sequence (P62483 whole entry, looked up): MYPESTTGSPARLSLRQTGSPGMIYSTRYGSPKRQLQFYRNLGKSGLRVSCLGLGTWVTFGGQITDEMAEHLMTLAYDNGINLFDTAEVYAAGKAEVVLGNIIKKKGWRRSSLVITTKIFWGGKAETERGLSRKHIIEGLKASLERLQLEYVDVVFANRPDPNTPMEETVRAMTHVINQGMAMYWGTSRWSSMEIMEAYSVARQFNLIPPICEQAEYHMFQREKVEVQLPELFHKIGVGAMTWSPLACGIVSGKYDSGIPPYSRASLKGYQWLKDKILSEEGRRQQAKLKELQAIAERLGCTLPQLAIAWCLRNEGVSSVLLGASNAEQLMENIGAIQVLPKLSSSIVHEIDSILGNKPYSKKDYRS
Alpha-2C adrenergic receptor (Homo sapiens), sequence (P18825 whole entry, looked up): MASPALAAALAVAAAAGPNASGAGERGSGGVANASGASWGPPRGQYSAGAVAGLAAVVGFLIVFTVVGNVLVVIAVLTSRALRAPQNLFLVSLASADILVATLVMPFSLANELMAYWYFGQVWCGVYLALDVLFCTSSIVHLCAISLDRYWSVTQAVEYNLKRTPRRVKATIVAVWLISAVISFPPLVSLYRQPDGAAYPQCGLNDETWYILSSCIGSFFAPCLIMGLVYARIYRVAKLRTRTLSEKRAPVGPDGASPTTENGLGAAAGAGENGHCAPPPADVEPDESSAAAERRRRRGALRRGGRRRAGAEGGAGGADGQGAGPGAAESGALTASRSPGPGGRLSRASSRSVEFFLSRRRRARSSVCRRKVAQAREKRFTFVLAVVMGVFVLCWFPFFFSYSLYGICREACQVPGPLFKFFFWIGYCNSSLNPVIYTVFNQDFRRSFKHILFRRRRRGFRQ
Dual specificity protein phosphatase 6 (Homo sapiens), sequence (Q16828 whole entry, looked up): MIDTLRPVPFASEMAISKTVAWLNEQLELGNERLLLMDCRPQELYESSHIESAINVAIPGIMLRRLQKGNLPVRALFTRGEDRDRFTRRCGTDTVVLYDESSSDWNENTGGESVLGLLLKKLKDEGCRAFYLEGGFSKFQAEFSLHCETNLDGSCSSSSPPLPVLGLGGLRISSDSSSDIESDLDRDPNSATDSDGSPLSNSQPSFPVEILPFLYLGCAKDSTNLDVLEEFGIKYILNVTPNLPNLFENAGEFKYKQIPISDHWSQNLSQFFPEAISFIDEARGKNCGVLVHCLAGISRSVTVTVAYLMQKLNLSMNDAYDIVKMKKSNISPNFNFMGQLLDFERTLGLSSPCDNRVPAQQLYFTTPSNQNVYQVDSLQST

Take `COc1ccc(CN2CCC(=O)NC2=O)cc1`: in [1], the cell count was 670. The inhibition (usually the relative decrease from the control value, in per cent) in experiment [1] is -14.7% (inactive); in experiment [2], -450% (inactive); in [4], 9.39% (inactive); in experiment [9] it was 2.33% (inactive). In experiment [2], this molecule displayed a nuclei count of 162%. Also, the z-score is 0.756 in experiment [3] (setting [10]), -1.36 in [3] (setting [11]) and 0.0301 in experiment [3] (setting [12]). For the same molecule, in experiment [5], the fluorescence slope is -0.502 (inactive). Further, in experiment [6], the NADPH fluorescence slope is -3.7e-05 (inactive). In [7], the slope is 0.00539 (inactive). Besides, in [8], the result was inactive.

Turning to `Cc1nc(Nc2ncc3c(n2)CC(C)(C)CC3=O)nc2ccccc12`, the cell count in experiment [1] worked out at 532. Besides, the inhibition was -10.9% (inactive) in experiment [1], -13% (inactive) in experiment [2], -3.5% (inactive) in [4] and -7.48% (inactive) in experiment [9]. The same molecule registered a nuclei count in experiment [2] of 195%. The z-score is -2.93 in experiment [3] (setting [10]), -0.197 in [3] (setting [11]) and 3.21 in experiment [3] (setting [12]). The fluorescence slope in [5] is -0.376 (inactive). Besides, the NADPH fluorescence slope in experiment [6] was -2.4e-05 (inactive). The slope in experiment [7] is 0.0055 (inactive). Also, the molecule was called inactive in experiment [8].

With `C[C@@H]1C[C@H](Nc2ccccc2)c2ccccc2N1C(=O)c1cccnc1`, the cell count in experiment [1] is 539. Besides, the inhibition was -1.7% (inactive) in experiment [1], 3.9% (inactive) in experiment [2], 25.7% (inactive) in experiment [4] and 0.503% (inactive) in experiment [9]. This molecule registered a nuclei count in experiment [2] of 159%. Further, the z-score in experiment [3] (setting [10]) was 2.9; in experiment [3] (setting [11]), -1.02; in [3] (setting [12]) it was 0.461. Further, the fluorescence slope in experiment [5] was -0.265 (inactive). In addition, the NADPH fluorescence slope in [6] is 6.9e-06 (inactive). For the same molecule, in [7], the slope was 0.00503 (inactive). The outcome in experiment [8] was inactive.

On to `CCOC(=O)c1cc2c(=O)n3cccc(C)c3nc2n(C)c1=N`, for which, in [1], the cell count worked out at 622. Also, the inhibition in [1] is -8.8% (inactive); in [2], -51.9% (inactive); in experiment [4] it was 6.04% (inactive); in [9] it was 119% (active). The nuclei count in [2] came out at 142%. Also, the values for the z-score in experiment [3] (setting [10]), in [3] (setting [11]) and in [3] (setting [12]) were 1.38, -1.25 and -0.0406, respectively. Further, the fluorescence slope in experiment [5] is -0.436 (inactive). Also, in [6], the NADPH fluorescence slope is -8.5e-05 (inactive). The slope in [7] was 0.00241 (inactive). For the same molecule, the molecule was classed as inactive in [8].

`CCOC(=O)CC(=O)CSc1nc2c(cc1C#N)CCCCC2`: in [1], the cell count came out at 510. In addition, the inhibition was -8.3% (inactive) in experiment [1], -29.1% (inactive) in experiment [2], 6.51% (inactive) in experiment [4] and 12.7% (inactive) in experiment [9]. Moreover, in experiment [2], the nuclei count worked out at 114%. In addition, the z-score is -0.0989 in experiment [3] (setting [10]), -0.82 in [3] (setting [11]) and 0.239 in [3] (setting [12]). The fluorescence slope in experiment [5] is -0.342 (inactive). In addition, the NADPH fluorescence slope in experiment [6] was -3e-05 (inactive). For the same molecule, in experiment [7], the slope was 0.00873 (inactive). In experiment [8], the molecule was called inactive.

Take `CC(C)OC(=O)[C@H]1[C@H](c2ccc(Cl)cc2)[C@@](C#N)(C(N)=O)[C@@H]2C=CC(C(N)=O)=CN21`: the cell count in [1] amounted to 523. For the same molecule, the inhibition in [1] is -4.9% (inactive); in [2] it was -24% (inactive); in [4], 2.46% (inactive); in experiment [9], 6.97% (inactive). The molecule also showed a nuclei count in experiment [2] of 155%. For the same molecule, the z-score in experiment [3] (setting [10]) was 0.333; in experiment [3] (setting [11]), 0.745; in [3] (setting [12]), -0.843. The fluorescence slope in [5] is -0.335 (inactive). Further, in experiment [6], the NADPH fluorescence slope was 1.2e-05 (inactive). The slope in [7] is 0.00427 (inactive). The result in experiment [8] was inactive.

In the case of `COc1ccc(-c2c3c([nH]c(=S)c2C#N)CCC3)cc1`, in experiment [1], the cell count is 527. Further, the inhibition is -5.1% (inactive) in experiment [1], -113% (inactive) in [2], 2.46% (inactive) in experiment [4] and -1.44% (inactive) in experiment [9]. This molecule also came in with a nuclei count in experiment [2] of 192%. The z-score in [3] (setting [10]) was -0.0351; in [3] (setting [11]), 1.87; in [3] (setting [12]) it was 0.16. In addition, the fluorescence slope in experiment [5] was -0.314 (inactive). For the same molecule, the NADPH fluorescence slope in experiment [6] is -4.4e-06 (inactive). The slope in [7] was 0.00379 (inactive). Also, the molecule was classed as inactive in [8].

On to `Cc1nnc2c(NC(C)C)nc3ccccc3n12`, for which the cell count in experiment [1] was determined as 381. Further, the inhibition in [1] is -8.4% (inactive); in experiment [2], -63% (inactive); in experiment [4] it was 22.7% (inactive); in experiment [9], 29.1% (inactive). For the same molecule, the nuclei count in [2] is 137%. Moreover, the z-score in [3] (setting [10]) is 0.584; in [3] (setting [11]), -0.494; in experiment [3] (setting [12]) it was -1.32. The fluorescence slope in experiment [5] was -0.382 (inactive). The NADPH fluorescence slope in experiment [6] is -5.9e-05 (inactive). Further, the slope in [7] was 0.0077 (inactive). Further, the call in experiment [8] was inactive.

For `COC(=O)c1ccc(C(=O)OC)c(NC(=O)c2cc3ccccc3o2)c1`, in [1], the cell count amounted to 641. The inhibition in [1] was -12.1% (inactive); in [2], 15.1% (inactive); in experiment [4], 6.51% (inactive); in [9] it was -2.3% (inactive). This molecule yielded a nuclei count in [2] of 175%. In addition, the z-score in experiment [3] (setting [10]) is 2.88; in experiment [3] (setting [11]) it was -0.375; in experiment [3] (setting [12]), -1.4. Further, the fluorescence slope in experiment [5] was -0.377 (inactive). In experiment [6], the NADPH fluorescence slope was -5.2e-05 (inactive). Besides, in [7], the slope was 0.00547 (inactive). For the same molecule, in experiment [8], the outcome was inactive.

As for `CCCCCCSC1=C(C#N)C(c2ccccc2)CC(=O)N1` (centres undefined), the cell count in experiment [1] was 469. In addition, the inhibition in [1] was 0.6% (inactive); in [2], -6.9% (inactive); in [4], 18.9% (inactive); in experiment [9] it was 24.3% (inactive). This molecule displayed a nuclei count in experiment [2] of 74.3%. Besides, the z-score is 0.751 in [3] (setting [10]), 0.0915 in [3] (setting [11]) and -1.53 in experiment [3] (setting [12]). Also, the fluorescence slope in experiment [5] is -0.513 (inactive). In experiment [6], the NADPH fluorescence slope was -6.1e-05 (inactive). The slope in [7] was 0.00499 (inactive). Also, the molecule was classed as inactive in experiment [8].

Regarding `Cc1ccc(C2C(C(=O)c3cc4ccccc4o3)=C(O)C(=O)N2CCCN(C)C)cc1` (centres undefined), the cell count in experiment [1] is 445. The inhibition is -4.5% (inactive) in [1], -30.5% (inactive) in experiment [2], -2.91% (inactive) in experiment [4] and -1.22% (inactive) in [9]. The molecule also gave a nuclei count in experiment [2] of 161%. The results for the z-score in [3] (setting [10]), in [3] (setting [11]) and in experiment [3] (setting [12]) were -0.136, -1.28 and 0.773, respectively. The fluorescence slope in experiment [5] is -0.414 (inactive). Moreover, the NADPH fluorescence slope in experiment [6] was -4.9e-05 (inactive). Further, in [7], the slope was 0.00603 (inactive). In experiment [8], the call was inactive.

In the case of `Cc1c(NC(=O)C(CC(=O)O)NCc2ccco2)c(=O)n(-c2ccccc2)n1C` (centres undefined), the cell count in [1] worked out at 357. The inhibition in [1] was -8% (inactive); in [2], -112% (inactive); in [4] it was -5.26% (inactive); in experiment [9], -0.003% (inactive). The molecule also yielded a nuclei count in [2] of 164%. Moreover, the results for the z-score in [3] (setting [10]), in [3] (setting [11]) and in [3] (setting [12]) were -0.725, 2.03 and 1.41, respectively. Besides, the fluorescence slope in experiment [5] was -0.44 (inactive). In [6], the NADPH fluorescence slope was -0.000144 (inactive). Besides, in [7], the slope is 0.00721 (inactive). In experiment [8], the molecule was classed as inactive.

For the molecule `CCOc1cc2nc(-c3ccc(OC)c(OC)c3)nc(N3CCOCC3)c2cc1OC`, the cell count in [1] worked out at 497. Further, the inhibition in [1] is -26.2% (inactive); in experiment [2], -85% (inactive); in [4], 20.9% (inactive); in experiment [9], 84.6% (active). For the same molecule, the nuclei count in [2] was determined as 151%. Moreover, the values for the z-score in [3] (setting [10]), in experiment [3] (setting [11]) and in experiment [3] (setting [12]) were -0.0989, -1.76 and -2.63, respectively. Further, the fluorescence slope in experiment [5] was -0.455 (inactive). The NADPH fluorescence slope in experiment [6] is -1.4e-05 (inactive). Further, in [7], the slope was 0.00555 (inactive). Also, the outcome in experiment [8] is “inactive; toxic”.
